Consider 9 compounds from ChEMBL document CHEMBL1154983, “Arylpiperazine-containing pyrrole 3-carboxamide derivatives targeting serotonin 5-HT(2A), 5-HT(2C), and the serotonin transporter as a potential antidepressant” (Bioorg Med Chem Lett, 2010).

The source made the active and inactive calls. No cut-off for these calls is given here.

The test system of test [1] is Mus musculus. Put plainly: Antidepressant activity in mouse assessed as decrease in duration of immobility at 100 mg/kg, po during final 5 mins of the 6 mins session by forced swimming test. Type of test: functional. In short, it runs like this:
(§1)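 Mice swam 10 min in a 25-cm glass cylinder (10 cm diameter) holding 15 cm of water at 23 1 °C. Twenty-four hours later, drug was given po 60 min before retesting. Immobility (floating upright with only small movements keeping head above water) was totalled over the last 5 min of the 6-min test.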

Test [2] relates to Mus musculus. Put plainly: Antidepressant activity in mouse assessed as decrease in duration of immobility at 50 mg/kg, po during final 5 mins of the 6 mins session by forced swimming test. The format is functional, organism-based. Further details: dose 50 mg/kg. Put shortly:
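Mice swim for 10 min in a 25-cm glass cylinder (10 cm diameter) holding 15 cm of water at 23 ± 1 °C. They are retested 24 h later for 6 min. Compound is suspended in 3% Tween 80 and given orally 60 min before the test. Total immobility time (floating upright, only small head-keeping movements) is scored over the last 5 min. Means ± S.E.M.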

Test [3] concerns the target 5-hydroxytryptamine receptor 2A (Homo sapiens, UniProt P28223). As to the kind of experiment: Displacement of [3H]ketanserin from human recombinant 5-HT2A receptor expressed in CHO-K1 cells after 60 mins. The format is cell-based. Put shortly:
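Membranes were from CHO-K1 cells stably expressing 5-HT2A. Radioligand was at 1 nM, with mianserin defining nonspecific binding. Incubation ran 60 min at 27 °C in 50 mM Tris–HCl pH 7.4 with 4 mM CaCl2 and 0.1% ascorbic acid. Harvesting was by filtration through glass-fibre filters presoaked in 0.5% PEI.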

Test [4] addresses T1, 5-hydroxytryptamine receptor 2C (Homo sapiens, UniProt P28335).
T1 sequence (P28335 whole entry): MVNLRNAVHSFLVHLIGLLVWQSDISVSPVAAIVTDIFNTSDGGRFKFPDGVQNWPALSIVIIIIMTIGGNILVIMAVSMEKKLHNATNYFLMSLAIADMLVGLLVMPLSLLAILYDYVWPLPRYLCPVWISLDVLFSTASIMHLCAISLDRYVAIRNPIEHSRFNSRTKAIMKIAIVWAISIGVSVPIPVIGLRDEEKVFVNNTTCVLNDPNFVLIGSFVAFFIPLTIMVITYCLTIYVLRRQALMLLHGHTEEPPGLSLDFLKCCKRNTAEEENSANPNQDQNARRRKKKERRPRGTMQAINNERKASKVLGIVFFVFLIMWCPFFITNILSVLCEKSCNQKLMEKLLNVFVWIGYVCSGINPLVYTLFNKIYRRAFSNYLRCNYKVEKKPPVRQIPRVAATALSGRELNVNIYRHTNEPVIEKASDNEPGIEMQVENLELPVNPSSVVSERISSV
As to the kind of experiment: Displacement of [3H]mesulergine from human recombinant 5-HT2C receptor expressed in CHO-K1 cells after 60 mins by rapid filtration assay. The format is cell-based. Put shortly: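 Frozen membranes were from CHO-K1 cells stably expressing human recombinant 5-HT2C, with 1.4 nM [3H]mesulergine. Buffer was 50 mM Tris–HCl pH 7.4, 4 mM CaCl2 and 0.1% ascorbic acid, with methiothepin for nonspecific binding. Incubation ran 60 min at 27 °C, stopped by rapid filtration through 0.5% PEI-presoaked glass-fibre filters.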

In test [5] the target is Sodium-dependent serotonin transporter (Homo sapiens, UniProt P31645). As to the kind of experiment: Displacement of [3H]imipramine from human SERT expressed in HEK293 cells after 30 mins by rapid filtration assay. The format is cell-based. Put shortly:
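Frozen membranes were from HEK293 cells expressing human SERT, with 4 nM [3H]imipramine in 50 mM Tris–HCl pH 7.4, 120 mM NaCl and 5 mM KCl. Unlabelled imipramine defined nonspecific binding. Incubation ran 30 min at 27 °C, terminated by rapid filtration through 0.5% PEI-presoaked glass-fibre filters.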

For test [6], the system named is Mus musculus. As to the kind of experiment: Antidepressant activity in mouse assessed as decrease in duration of immobility at 25 mg/kg, po during final 5 mins of the 6 mins session by forced swimming test. Type of test: functional. More on the design: scale not given: the % may be the effect or the level left. Put shortly: as §1
The test system of test [7] is Mus musculus. Put plainly: Antidepressant activity in mouse assessed as decrease in duration of immobility at 10 mg/kg, po during final 5 mins of the 6 mins session by forced swimming test. The format is functional. Further details: scale not given: the % may be the effect or the level left. In short, it runs like this: as §1
The target in test [8] is T2, 5-hydroxytryptamine receptor 1A (Homo sapiens, UniProt P08908).
T2 sequence (P08908 whole entry): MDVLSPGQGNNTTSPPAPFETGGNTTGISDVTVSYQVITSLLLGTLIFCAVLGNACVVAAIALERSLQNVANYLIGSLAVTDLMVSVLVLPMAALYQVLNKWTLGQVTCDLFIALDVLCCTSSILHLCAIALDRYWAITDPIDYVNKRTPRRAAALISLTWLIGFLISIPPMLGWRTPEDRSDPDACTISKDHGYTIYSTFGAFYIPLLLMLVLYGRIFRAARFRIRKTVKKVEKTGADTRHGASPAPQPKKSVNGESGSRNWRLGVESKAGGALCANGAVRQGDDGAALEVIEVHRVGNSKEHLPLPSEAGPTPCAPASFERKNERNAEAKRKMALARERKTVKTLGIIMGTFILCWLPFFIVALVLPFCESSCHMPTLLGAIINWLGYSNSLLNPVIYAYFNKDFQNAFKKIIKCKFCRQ
As to the kind of experiment: Inhibition of 5HT1A receptor.

Test [9] deals with 5-hydroxytryptamine receptor 6 (Homo sapiens, UniProt P50406). As to the kind of experiment: Inhibition of 5HT6 receptor.
5-hydroxytryptamine receptor 6, sequence (P50406 whole entry): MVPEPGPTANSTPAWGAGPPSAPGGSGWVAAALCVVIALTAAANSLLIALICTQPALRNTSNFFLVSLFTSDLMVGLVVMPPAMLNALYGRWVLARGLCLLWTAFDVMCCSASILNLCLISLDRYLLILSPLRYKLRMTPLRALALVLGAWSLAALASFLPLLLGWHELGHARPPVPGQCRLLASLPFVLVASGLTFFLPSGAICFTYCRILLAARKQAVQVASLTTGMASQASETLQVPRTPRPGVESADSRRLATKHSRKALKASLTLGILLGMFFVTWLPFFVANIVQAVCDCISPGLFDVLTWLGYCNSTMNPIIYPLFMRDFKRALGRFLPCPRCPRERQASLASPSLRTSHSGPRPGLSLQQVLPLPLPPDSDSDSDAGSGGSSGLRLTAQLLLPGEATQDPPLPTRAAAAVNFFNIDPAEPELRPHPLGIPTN
The target in test [10] is 5-hydroxytryptamine receptor 7 (Homo sapiens, UniProt P34969). As to the kind of experiment: Inhibition of 5HT7 receptor.
5-hydroxytryptamine receptor 7, sequence (P34969 whole entry): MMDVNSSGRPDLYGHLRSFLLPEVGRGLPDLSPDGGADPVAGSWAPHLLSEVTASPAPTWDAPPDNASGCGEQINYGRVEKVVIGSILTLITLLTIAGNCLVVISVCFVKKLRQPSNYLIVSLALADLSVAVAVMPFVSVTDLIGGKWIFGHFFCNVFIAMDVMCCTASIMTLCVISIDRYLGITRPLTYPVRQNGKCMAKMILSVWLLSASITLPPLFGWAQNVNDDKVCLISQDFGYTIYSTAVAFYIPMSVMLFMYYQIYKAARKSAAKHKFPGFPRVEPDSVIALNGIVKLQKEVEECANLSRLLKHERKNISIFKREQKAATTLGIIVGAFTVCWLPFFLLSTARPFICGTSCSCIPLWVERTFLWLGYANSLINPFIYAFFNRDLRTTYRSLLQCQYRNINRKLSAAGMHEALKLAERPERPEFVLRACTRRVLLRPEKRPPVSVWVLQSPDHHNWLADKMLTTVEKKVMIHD
In the next test the target is D(2) dopamine receptor (Homo sapiens, UniProt P14416). Put plainly: Inhibition of dopamine D2 receptor.
D(2) dopamine receptor, sequence (P14416 whole entry): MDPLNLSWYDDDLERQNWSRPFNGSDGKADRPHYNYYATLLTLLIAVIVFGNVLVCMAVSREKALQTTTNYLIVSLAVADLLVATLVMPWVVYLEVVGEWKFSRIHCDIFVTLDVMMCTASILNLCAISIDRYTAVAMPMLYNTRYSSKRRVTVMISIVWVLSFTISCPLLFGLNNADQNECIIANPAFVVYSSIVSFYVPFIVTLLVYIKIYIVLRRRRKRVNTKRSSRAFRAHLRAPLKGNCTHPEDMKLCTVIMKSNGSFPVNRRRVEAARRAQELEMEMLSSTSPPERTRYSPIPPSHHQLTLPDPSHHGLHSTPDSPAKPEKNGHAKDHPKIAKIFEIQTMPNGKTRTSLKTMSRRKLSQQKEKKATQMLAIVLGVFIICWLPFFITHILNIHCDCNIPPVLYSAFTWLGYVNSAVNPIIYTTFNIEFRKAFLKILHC
The next test addresses D(3) dopamine receptor (Homo sapiens, UniProt P35462). Put plainly: Inhibition of dopamine D3 receptor.
The target in the next test is T3, D(4) dopamine receptor (Homo sapiens, UniProt P21917).
T3 sequence (P21917 whole entry): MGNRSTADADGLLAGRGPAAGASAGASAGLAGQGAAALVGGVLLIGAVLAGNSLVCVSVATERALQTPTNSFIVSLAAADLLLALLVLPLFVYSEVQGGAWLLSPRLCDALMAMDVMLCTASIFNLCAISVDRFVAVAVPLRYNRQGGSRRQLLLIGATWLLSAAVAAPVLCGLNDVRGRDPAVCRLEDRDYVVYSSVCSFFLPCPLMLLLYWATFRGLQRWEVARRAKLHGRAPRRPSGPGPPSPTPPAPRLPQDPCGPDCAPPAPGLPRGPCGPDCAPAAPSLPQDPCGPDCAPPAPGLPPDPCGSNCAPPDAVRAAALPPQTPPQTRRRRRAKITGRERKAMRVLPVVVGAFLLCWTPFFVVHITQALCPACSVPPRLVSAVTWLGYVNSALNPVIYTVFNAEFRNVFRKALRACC
Put plainly: Inhibition of dopamine D4 receptor.

Sodium-dependent serotonin transporter, sequence (P31645 whole entry): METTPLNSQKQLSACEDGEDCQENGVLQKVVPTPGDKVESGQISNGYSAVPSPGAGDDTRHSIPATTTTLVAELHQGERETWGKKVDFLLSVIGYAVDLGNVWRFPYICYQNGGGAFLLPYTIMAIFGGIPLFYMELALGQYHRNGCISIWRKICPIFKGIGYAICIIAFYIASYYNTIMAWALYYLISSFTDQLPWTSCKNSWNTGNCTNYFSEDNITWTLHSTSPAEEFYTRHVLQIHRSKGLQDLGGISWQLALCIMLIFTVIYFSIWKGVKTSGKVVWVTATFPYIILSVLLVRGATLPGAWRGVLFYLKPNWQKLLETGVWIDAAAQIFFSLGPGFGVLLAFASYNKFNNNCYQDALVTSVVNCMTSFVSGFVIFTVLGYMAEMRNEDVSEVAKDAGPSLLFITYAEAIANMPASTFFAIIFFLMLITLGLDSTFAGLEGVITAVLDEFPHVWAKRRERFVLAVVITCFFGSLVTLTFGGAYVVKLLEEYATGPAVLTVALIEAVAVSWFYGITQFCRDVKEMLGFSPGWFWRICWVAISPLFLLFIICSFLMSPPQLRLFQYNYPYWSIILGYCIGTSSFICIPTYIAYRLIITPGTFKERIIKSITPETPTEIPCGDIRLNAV
5-hydroxytryptamine receptor 2A, sequence (P28223 whole entry): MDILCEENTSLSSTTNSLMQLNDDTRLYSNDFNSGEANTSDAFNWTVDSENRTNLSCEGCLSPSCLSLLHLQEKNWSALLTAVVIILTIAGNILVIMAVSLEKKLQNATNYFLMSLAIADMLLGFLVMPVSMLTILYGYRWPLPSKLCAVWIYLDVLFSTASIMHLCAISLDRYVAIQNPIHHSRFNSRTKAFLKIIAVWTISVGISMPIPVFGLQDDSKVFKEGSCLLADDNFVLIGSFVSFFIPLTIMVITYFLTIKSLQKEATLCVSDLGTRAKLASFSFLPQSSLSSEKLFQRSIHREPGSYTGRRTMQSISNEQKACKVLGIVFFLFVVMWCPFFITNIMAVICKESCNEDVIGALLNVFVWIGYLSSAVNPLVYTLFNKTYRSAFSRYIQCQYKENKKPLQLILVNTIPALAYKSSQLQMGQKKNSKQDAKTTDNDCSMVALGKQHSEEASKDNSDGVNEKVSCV
D(3) dopamine receptor, sequence (P35462 whole entry): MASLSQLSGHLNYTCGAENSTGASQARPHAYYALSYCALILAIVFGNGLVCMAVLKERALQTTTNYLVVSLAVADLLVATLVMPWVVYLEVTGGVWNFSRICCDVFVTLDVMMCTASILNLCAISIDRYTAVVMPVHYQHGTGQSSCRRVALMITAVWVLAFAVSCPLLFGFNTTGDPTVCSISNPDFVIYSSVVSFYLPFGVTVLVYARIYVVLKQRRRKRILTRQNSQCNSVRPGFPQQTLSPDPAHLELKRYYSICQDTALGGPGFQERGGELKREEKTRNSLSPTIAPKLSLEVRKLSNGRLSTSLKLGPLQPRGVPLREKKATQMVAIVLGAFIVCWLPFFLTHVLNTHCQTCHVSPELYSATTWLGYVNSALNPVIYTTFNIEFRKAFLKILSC

With `CCn1c(-c2ccccc2)cc(C(=O)NCCCN2CCN(c3cccc(Cl)c3)CC2)c1C`, the outcome in the test on Mus musculus [1] was inactive.
`Cc1cccc(N2CCN(CCCNC(=O)c3cc(-c4ccccc4)n(C)c3C)CC2)c1C`: the result with Mus musculus [2] was Active.
In the case of `Cc1c(C(=O)NCCCN2CCN(c3cccc(Cl)c3)CC2)cc(-c2ccccc2)n1N1CCCCC1`, the IC50 in test [3] amounted to 441 nM; in [4] it was 448 nM; in test [5], 110 nM.
Consider `CCCn1c(-c2ccccc2)cc(C(=O)NCCCN2CCN(c3cccc(Cl)c3Cl)CC2)c1C`, for which the Activity with Mus musculus [6] is less than 50%; with Mus musculus [7] it was 80%. In addition, the IC50 in [8] is 94 nM; in test [9], 1900 nM; in test [10] it was 408 nM; at D(2) dopamine receptor it was 3740 nM; at D(3) dopamine receptor it was 1070 nM; against D(4) dopamine receptor, 645 nM.
For the compound `CCn1c(-c2ccccc2)cc(C(=O)NCCCN2CCN(c3cccc(Cl)c3Cl)CC2)c1C`, the Activity in the test on Mus musculus [1] is recorded as less than 25%. Moreover, in the test on Mus musculus [7], the result was inactive.
In test [10], `Cc1c(C(=O)NCCCN2CCN(c3cccc(Cl)c3Cl)CC2)cc(-c2ccccc2)n1-c1ccc(F)cc1` gave an IC50 of 524 nM.
Regarding `Cc1c(C(=O)NCCN2CCN(c3cccc(Cl)c3Cl)CC2)cc(-c2ccccc2)n1C`, the half-maximal inhibitory concentration (IC50) in [3] came to 175 nM; in [4], 156 nM; in test [5] it was 57 nM.
With `Cc1[nH]c(-c2ccccc2)cc1C(=O)NCCCN1CCN(c2cccc(Cl)c2Cl)CC1`, the half-inhibitory concentration (IC50) amounted to 137 nM in test [5]; 117 nM in test [8]; 1410 nM in test [9]; 456 nM in test [10]; 1070 nM against D(2) dopamine receptor; 334 nM against D(3) dopamine receptor. The compound also had an IC50 on D(4) dopamine receptor of 1840 nM. Besides, the Activity with Mus musculus [6] is less than 50%.
With `Cc1c(C(=O)NCCCN2CCN(c3cccc(Cl)c3)CC2)cc(-c2ccccc2)n1C`, the outcome in the test with Mus musculus [1] was inactive.
